# Assay outcomes deposited in PubChem BioAssay by Johns Hopkins Ion Channel Center.
# hERG protect: hERG rescue from dofetilide block, primary screen, cell-based, CHO-hERG, FluxOR thallium flux, dofetilide IC70; actives 0.51% (n = 310,000); Voltage-gated inwardly rectifying potassium channel KCNH2 (Homo sapiens), Q12809; activation (rescue from dofetilide block), less the hit threshold, % at 10 µM; AID 1511, 2009; dofetilide IC70 present;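 active = activation above the mean of controls blocked by dofetilide plus 5 SD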;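 also: thallium influx through hERG after potassium depolarization seen as dye fluorescence rise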
# KCNK3 inh: human KCNK3 channel inhibitors, primary screen, CHO cells, FluxOR thallium flux, B-score; actives 0.84% (n = 340,000); Potassium channel subfamily K member 3 (Homo sapiens), O14649; FluxOR fluorescence; active compounds read low; B-score at 10 µM;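 active = B-score under library mean minus 4 SD, starting fluorescence ratio at most library mean plus 5 SD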;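 also: more negative B-score means stronger inhibition of thallium flux through KCNK3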
# Target sequence (O14649 whole entry, looked up): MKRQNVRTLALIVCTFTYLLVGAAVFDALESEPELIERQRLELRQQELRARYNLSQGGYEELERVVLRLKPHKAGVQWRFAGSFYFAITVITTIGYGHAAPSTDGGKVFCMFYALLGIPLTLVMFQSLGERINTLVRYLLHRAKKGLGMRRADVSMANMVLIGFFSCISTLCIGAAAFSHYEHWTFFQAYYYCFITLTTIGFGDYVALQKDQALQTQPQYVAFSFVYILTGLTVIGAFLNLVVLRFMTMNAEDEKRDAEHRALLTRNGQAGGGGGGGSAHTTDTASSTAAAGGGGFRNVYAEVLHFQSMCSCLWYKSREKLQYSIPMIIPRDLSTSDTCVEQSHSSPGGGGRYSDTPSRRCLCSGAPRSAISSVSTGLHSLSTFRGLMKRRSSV
# KCNQ1 act: potentiators or activators of KCNQ1 channel, primary screen, cell-based, thallium flux, high-throughput. Potassium voltage-gated channel subfamily KQT member 1 (Homo sapiens), P51787. CHO-K1 KCNQ1, thallium flux FluxOR fluorescence; active compounds read high. actives 0.35% (n = 310,000). B-score at 10 µM;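 active = fluorescence ratio B-score, a plate-corrected score, at least three library SD, with initial intensity B-score within 5 SD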
#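 Medium – assay buffer, equal DMSO in all wells · Material – CHO-K1 cell line with stable KCNQ1 potassium channel expression · Signal – kinetic FluxOR thallium fluorescence, 10-s 1-Hz baseline, 110-s post-stimulus read · Compound – single concentration per compound, DMSO matched to controls · Schedule – 37 °C overnight plating, 90-min dark dye load, 20-min compound pretreatment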
# KCNQ1 inh: inhibitors of human KCNQ1 channel, primary screen, cell-based, thallium flux, high-throughput; Potassium voltage-gated channel subfamily KQT member 1 (Homo sapiens), P51787; CHO-K1 KCNQ1, FluxOR thallium flux fluorescence; active compounds read high; B-score at 10 µM; actives 1.3% (n = 310,000); AID 2642, 2010;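 active = compounds whose thallium flux B-score, printed positive for inhibition, exceeds three library SD while starting fluorescence stays within three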;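 also: channel opened by potassium depolarization with thallium stimulus after 20 min compound exposure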
# KCNK9 inh: KCNK9 potassium channel inhibitors, primary screen, HEK293 cells, thallium flux. AID 488922, 2010. B-score at 10 µM. actives 1.2% (n = 310,000). FluxOR thallium flux fluorescence; active compounds read low;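 active = ratio B-score over 3 SD below the library mean, with starting fluorescence within 5 SD of its mean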;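 also: negative B-score means less thallium flux so channel inhibition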
# Kir21 block: inhibitors of mouse Kir2.1 inward-rectifier potassium channel. HEK293-Kir2.1, FluxOR thallium flux fluorescence; active compounds read low. B-score at 10 µM. actives 0.85% (n = 310,000). AID 1672, 2009;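 active = fluorescence ratio B-score at or below minus 3 SD of library scores, with starting-brightness B-score within 2 SD, cut at about -4.2 in these data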;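 also: channel flux triggered by added potassium and thallium sulfate stimulus; B-score of peak minus minimum fluorescence over baseline after thallium stimulus; more negative B-score means stronger Kir2.1 block with less thallium influx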
# Active calls of the source: *; i = inactive; · = not tested or not shown. The list is not random: actives were taken first. Their share in the collection is about 3.7%.
SMILES,hERG protect,KCNK3 inh,KCNQ1 act,KCNQ1 inh,KCNK9 inh,Kir21 block
CC(C(Sc1ccccc1N)c1ccccc1)[N+](=O)[O-] (configuration not stated),-9.8,i,i,i,i,-7.23*
CC(C)COc1ncnc2c1sc1nc3c(cc12)COC(C)(C)C3,-2.1,·,i,i,i,-0.06
OC(CN1CCOCC1)Cn1c2c(c3ccccc31)CCCC2 (configuration not stated),-0.7,i,i,i,i,-1.78
CC(C)Cc1nc2n[nH]c(N)c2c2c1CCCC2,1.6,i,i,i,i,0.06
COCCn1nnnc1C(c1cccs1)N1CCN(c2cc(C)ccc2C)CC1 (configuration not stated),-7.8,-9.2*,i,i,-7.98*,-0.96
Cc1cc(=O)oc2cc(NC(=O)c3ccccc3Cl)ccc12,-9.8,i,i,i,i,-0.18
CCOc1ccc(CN(C)Cc2cc(=O)oc3cc(C)c(Cl)cc23)cc1,-2.0,i,i,i,i,1.63
CCOC(=O)/C=C/C(=O)Nc1cccc([N+](=O)[O-])c1,-10.9,i,i,i,i,-6.22*
COc1ccc(NC(=O)c2ccc(NC(=O)COC(=O)c3cnc(C)cn3)cc2)cc1,-7.9,i,i,i,i,0.23
CCOC(=O)c1cnc(N2CCN(C(=O)OCC)CC2)[nH]c1=O,-6.6,i,i,i,i,-0.04
CCNC(=S)Nc1ccc(Oc2ccccc2)cc1,-7.6,i,i,i,i,-0.73
S=c1nc(C2CCCCC2)[nH]c2ccccc12,10.4*,i,22*,i,i,-0.77
COc1ccc(CC(=O)N(Cc2ccccc2)C(C)C)cc1,-4.6,i,i,i,i,-4.27*
CC1=CS(=O)(=O)CC1Sc1ncn[nH]1 (configuration not stated),4.7*,i,i,i,i,-0.57
COc1ccc(NC(=S)NNc2ccc([N+](=O)[O-])cc2S(=O)(=O)Nc2ccc(C)cc2C)cc1,-24.5,i,i,7*,i,-0.53
COc1ccc(NC(=O)CSCC(=O)Nc2cccc3ncccc23)cc1,-11.1,i,i,i,i,-0.47
CCN1CCCC1Cn1cnc2c([nH]c3ccc(OC)cc32)c1=O (configuration not stated),-7.8,i,i,i,i,-1.28
C/C(CC(=O)Nc1ccc(Cl)cc1)=N\NC(=O)C(=O)N1CCCCC1,-4.8,i,i,i,i,-0.52
CCOc1ccc2nc(/N=C/c3nc(-c4ccc(Br)cc4)oc3O)sc2c1,6.7*,i,25*,i,i,0.9
Cc1ccc(S(=O)(=O)NC(C)C(c2cccs2)N2CCN(C)CC2)cc1 (configuration not stated),-0.7,i,i,i,i,-1.32
NS(=O)(=O)c1ccc(CCNCc2cc(Br)ccc2OCc2ccccc2)cc1,-22.6,i,i,i,i,-8.17*
Cn1nc(-c2ccccc2)c(C(O)c2ccccc2C(F)(F)F)c1Cl (configuration not stated),-13.6,i,i,i,i,-1.31
CCN(CC)S(=O)(=O)c1cccc(C(=O)/C=C2/N(C)c3ccccc3C2(C)C)c1,-15.0,i,i,i,-7.71*,-0.02
N/C(=N\NS(=O)(=O)c1ccccc1Cl)c1ccccn1,-4.5,i,i,i,i,-0.04
CCOc1ccccc1N1CCN(Cc2cccc(OC)c2OC)CC1,-15.8,i,i,6*,i,-0.7
Clc1ccc(N=c2ssnc2Cl)nc1,-14.9,i,i,i,i,0
